IC50 and Activity data for 16 compounds are collected here from ChEMBL document CHEMBL1147810, “Novel combretastatin analogues endowed with antitumor activity” (J Med Chem, 2006).

In general, IC50 refers to the concentration needed to halve the response being measured. Higher therefore signals lower potency.

One assay relates to BMEC. Put plainly: Antiproliferative activity against bovine BMEC. Type of assay: functional, cell-based. Particulars: Bos taurus. An outline of the steps:
(§1)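 Cells plated, then exposed 24 h after seeding to graded drug concentrations for 24 h. Drug removed, 48 h recovery in drug-free medium, surviving cells stained with sulforhodamine B (OD 564). […] BMEC: primary bovine adrenal cultures in DMEM, 20% FCS, heparin, brain extract.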

The test system of the next assay is HUVEC. Put plainly: Antiproliferative activity against human HUVEC. Type of assay: functional, cell-based. An outline of the steps:
as §1

For another assay, the system named is HCT-116. Put plainly: Antiproliferative activity against human HCT116 cells. Type of assay: functional, cell-based. An outline of the steps:
as §1

Another assay relates to MeWo. The assay can be described thus: Antiproliferative activity against human MeWo cells. Type of assay: functional, cell-based. Summed up: as §1
The next assay deals with MCF7. Put plainly: Antiproliferative activity against human MCF7 cells. Type of assay: functional, cell-based. An outline of the steps:
as §1

A further assay has as its system MCF7-DOX. The assay can be described thus: Antiproliferative activity against doxorubicin-resistant human MCF7-dx cells. Type of assay: functional, cell-based. Summed up:
as §1

Assay [1] concerns A2780. Put plainly: Antiproliferative activity against human A2780 cells. Type of assay: functional, cell-based. Summed up: as §1
Assay [2] has as its system A2780. The assay can be described thus: Antiproliferative activity against doxorubicin-resistant human A2780-dx cells. Type of assay: functional, cell-based. An outline of the steps: as §1
A further assay relates to IGROV-1. Put plainly: Antiproliferative activity against human IGROV1 cells. Type of assay: functional, cell-based. Summed up: as §1
Assay [3] relates to NCI-H460. Put plainly: Cell cycle arrest in NCI-H460 cells by accumulation at G1/0 phase cell at 3 nM post 24 hrs treatment. Type of assay: functional, Homo sapiens.
In assay [4] the test system is NCI-H460. Put plainly: Cell cycle arrest in NCI-H460 cells by accumulation at G1/0 phase cell at 3 nM post 24 hrs treatment and 24 hrs recovery. Type of assay: functional, Homo sapiens.
The subject of assay [5] is NCI-H460. Put plainly: Cell cycle arrest in NCI-H460 cells by accumulation at G1/0 phase cell at 3 nM post 24 hrs treatment and 48 hrs recovery. Type of assay: functional, Homo sapiens.
Assay [6] deals with NCI-H460. Put plainly: Cell cycle arrest in NCI-H460 cells by accumulation at S phase cell at 3 nM post 24 hrs treatment.
Assay [7] concerns NCI-H460. Put plainly: Cell cycle arrest in NCI-H460 cells by accumulation at G2/M phase cell at 3 nM post 24 hrs treatment.
Assay [8] concerns NCI-H460. The assay can be described thus: Cell cycle arrest in NCI-H460 cells by accumulation at S phase cell at 3 nM post 24 hrs treatment and 48 hrs recovery.
Assay [9] deals with NCI-H460. Put plainly: Cell cycle arrest in NCI-H460 cells by accumulation at S phase cell at 3 nM post 24 hrs treatment and 24 hrs recovery.
The test system of assay [10] is NCI-H460. Put plainly: Cell cycle arrest in NCI-H460 cells by accumulation at G2/M phase cell at 3 nM post 24 hrs treatment and 24 hrs recovery.
For assay [11], the system named is NCI-H460. Put plainly: Cell cycle arrest in NCI-H460 cells by accumulation at G2/M phase cell at 3 nM post 24 hrs treatment and 48 hrs recovery.
For assay [12], the system named is NCI-H460. The assay can be described thus: Antiproliferative activity against human H460 cells. Type of assay: functional, cell-based. An outline of the steps: as §1
For assay [13], the system named is NCI-H460. The assay can be described thus: Antitumor activity in CD1 mice implanted with NCI-H460 xenografts at 60 mg/kg, po. Format: functional, organism-based. On the set-up: dose 60 mg/kg. Particulars: Homo sapiens. An outline of the steps:
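NCI-H460 cells (3.0 × 10⁶ in HBSS) injected sc into right flank of female CD-1 nude mice; groups of eight once tumors reached ~30 mg (day 5). Oral 60 mg/kg twice daily, 5 days/week for 3 weeks; controls got vehicle. Caliper volumes (length × width²/2) twice weekly; toxicity scored as % max body-weight loss; Mann-Whitney U test.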

Activity calls are given as the source filed them. No cut-off for these calls is given here.

`COc1cc(/C=C\c2cc(O)c3cc(-c4ccccc4)oc3c2)cc(OC)c1OC` displayed an IC50 in the assay with BMEC above 2000 nM.

Take `COc1cc(/C=C/c2cc(OC)c3ccoc3c2)cc(OC)c1OC`: in the assay on BMEC, inhibition was half-maximal at 75000 nM (IC50).

Compound `COc1cc(/C=C/c2cc(O)c3cc(-c4ccccc4)oc3c2)cc(OC)c1OC` had a half-maximal inhibitory concentration (IC50) in the assay with BMEC above 20000 nM.

Turning to `COc1cc(/C=C\c2ccc3cc[nH]c3c2)cc(OC)c1OC`, half-maximal inhibition with BMEC (IC50) required 28 nM.

In the case of `COc1cc(/C=C/c2cc(O)c3cc(C)oc3c2)cc(OC)c1OC`, in the assay with BMEC, the 50% inhibitory concentration (IC50) worked out at 12300 nM.

In turn, `COc1cc(/C=C/c2cc(O)c3c(-c4ccccc4)csc3c2)cc(OC)c1OC` showed an IC50 in the assay on BMEC above 20000 nM.

`COc1cc(/C=C\c2cc(O)c3c(-c4ccccc4)csc3c2)cc(OC)c1OC` yielded an IC50 in the assay on BMEC above 2000 nM.

`COc1cc(/C=C/c2cc(O)c3cc(-c4ccccc4)sc3c2)cc(OC)c1OC` had a 50% inhibitory concentration (IC50) in the assay on BMEC of 38000 nM.

For `COc1cc(/C=C/c2ccc3cc[nH]c3c2)cc(OC)c1OC`, the IC50 in the assay with BMEC amounted to 1900 nM.

Compound `COc1cc(/C=C\c2cc(O)c3cc(-c4ccccc4)sc3c2)cc(OC)c1OC` displayed an IC50 with BMEC of 23000 nM.

For the compound `COc1ccc(/C=C\c2cc(OC)c(OC)c(OC)c2)cc1O` [COMBRETASTATIN A4], the 50% inhibitory concentration (IC50) in the assay on HUVEC was 1.5 nM; in the assay with HCT-116, 1.9 nM; with MeWo it was 4 nM; in the assay with MCF7, 2 nM; with MCF7-DOX, 2.3 nM; with A2780 [1], 2.19 nM. In addition, the values for the IC50 with A2780 [2] and with IGROV-1 were 1.66 nM and 10.3 nM, respectively. Further, the Activity in the assay with NCI-H460 [3] was 8%; with NCI-H460 [4] it was 62%; in the assay with NCI-H460 [5], 55%; in the assay with NCI-H460 [6], 12%; in the assay with NCI-H460 [7] it was 79%; with NCI-H460 [8], 18%. For the same compound, the figures for the Activity in the assay with NCI-H460 [9], in the assay on NCI-H460 [10] and with NCI-H460 [11] were 22%, 16% and 27%, respectively.

In the case of `COc1cc(/C=C\c2cc(OP(=O)(O)O)c3ccsc3c2)cc(OC)c1OC`, the IC50 was 83 nM in the assay with HUVEC; 620 nM in the assay with NCI-H460 [12]; 3000 nM in the assay with HCT-116; 830 nM with MeWo; 639 nM in the assay on MCF7; 487 nM in the assay with MCF7-DOX. The IC50 with A2780 [1] stood at 500 nM; in the assay with A2780 [2], 750 nM; in the assay on IGROV-1, 1610 nM; with BMEC it was 640 nM. The result with NCI-H460 [13] was Active.

In the assay on BMEC, `COc1cc(/C=C\c2cc(O)c3cc(C)oc3c2)cc(OC)c1OC` registered a half-maximal inhibitory concentration (IC50) of 93 nM.

For `COc1cc(/C=C\c2cc(O)c3cc(C)sc3c2)cc(OC)c1OC`, in the assay with BMEC, the half-maximal inhibitory concentration (IC50) came out at 23 nM.

Regarding `COc1cc(/C=C\c2cc(OC)c3ccoc3c2)cc(OC)c1OC`, the IC50 with BMEC is 7500 nM.

Compound `COc1cc(/C=C/c2cc(O)c3cc(C)sc3c2)cc(OC)c1OC` displayed a half-inhibitory concentration (IC50) in the assay with BMEC of 840 nM.
